Experimental data as given in ChEMBL document CHEMBL1158040, “Biological activities and 3D QSAR studies of a series of Delisea pulchra (cf. fimbriata) derived natural products” (J Nat Prod, 2006).
≈ marks a conversion by molar mass, not a printed value. Calls of active or inactive are those of the source. The rule behind the calls is not given here.

Assays:
[1] = tested on: Monocyte; test: Inhibition of LPS-stimulated IL1 production in human monocytes; type: functional, cell-based
[2] = tested on: Escherichia coli; test: Antimicrobial activity against Escherichia coli at 10 ug; type: functional, organism-based
In short: (§1)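 Direct bioautography: each compound is spotted onto TLC plates and the solvent evaporated. The test organism is then grown directly on the plate. Growth inhibition is scored at the spot as active (+) or very active (++). Where a number is given, it is the radius in mm of the inhibition zone around the spot.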

[3] = tested on: Plasmodium falciparum; test: Antimalarial activity against chloroquine-sensitive Plasmodium falciparum D6 at 10 ug/ml; type: functional
[4] = tested on: Bacillus subtilis; test: Antimicrobial activity against Bacillus subtilis at 5 ug; type: functional, organism-based; in short: as §1
[5] = tested on: Penicillium oxalicum; test: Antimicrobial activity against Penicillium oxalicum at 0.01 ug; type: functional; in short: as §1
[6] = tested on: Bacillus subtilis; test: Antimicrobial activity against Bacillus subtilis at 10 ug; type: functional, organism-based; in short: as §1
[7] = tested on: Micrococcus luteus; test: Antimicrobial activity against Micrococcus luteus at 5 ug; type: functional, organism-based; in short: as §1
[8] = tested on: Bacillus subtilis; test: Antimicrobial activity against Bacillus subtilis at 1 ug; type: functional, organism-based; in short: as §1
[9] = tested on: Micrococcus luteus; test: Antimicrobial activity against Micrococcus luteus at 0.1 ug; type: functional, organism-based; in short: as §1
[10] = tested on: Escherichia coli; test: Antimicrobial activity against Escherichia coli at 1 ug; type: functional, organism-based; in short: as §1
[11] = tested on: KB; test: Cytotoxicity against human KB cells; type: functional; conditions: read-out: ED50 (the source's name)
[12] = tested on: Micrococcus luteus; test: Antimicrobial activity against Micrococcus luteus at 10 ug; type: functional, organism-based; in short: as §1
[13] = tested on: KB; test: Cytotoxicity against vinblastine-sensitive human KB cells; type: functional; conditions: read-out: ED50 (the source's name)
[14] = tested on: Penicillium oxalicum; test: Antimicrobial activity against Penicillium oxalicum at 10 ug; type: functional; conditions: read-out: IZ; in short: as §1
[15] = tested on: Lu1; test: Cytotoxicity against human Lu1 cells; type: functional; conditions: read-out: ED50 (the source's name)
[16] = target: Human immunodeficiency virus type 1 reverse transcriptase (Human immunodeficiency virus 1) (UniProt Q72547); test: Inhibition of HIV1 RT at 200 uM
In short: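 HIV-1 reverse transcriptase inhibition was measured in an ELISA-based system.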

[17] = tested on: Penicillium oxalicum; test: Antimicrobial activity against Penicillium oxalicum at 5 ug; type: functional; conditions: read-out: IZ; in short: as §1
[18] = tested on: Penicillium oxalicum; test: Antimicrobial activity against Penicillium oxalicum at 0.1 ug; type: functional; in short: as §1
[19] = tested on: Mycobacterium tuberculosis; test: Antimycobacterial activity against Mycobacterium tuberculosis at 128 uM; type: functional, organism-based
[20] = tested on: Micrococcus luteus; test: Antimicrobial activity against Micrococcus luteus at 1 ug; type: functional, organism-based; in short: as §1
[21] = tested on: Mycobacterium avium; test: Antimycobacterial activity against Mycobacterium avium at 128 uM; type: functional, organism-based
[22] = tested on: Monocyte; test: Inhibition of IL1 biosynthesis in human monocytes; type: functional, cell-based
[23] = tested on: Bacillus subtilis; test: Antimicrobial activity against Bacillus subtilis at 0.1 ug; type: functional, organism-based; in short: as §1
[24] = tested on: KB; test: Cytotoxicity against vinblastine-resistant human KB cells; type: functional; conditions: read-out: ED50 (the source's name)
In short: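 The vinblastine-resistant KB-V1 line was tested both with and without added vinblastine in the cultured tumour-cell cytotoxicity panel. Results are reported as ED50.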

[25] = Inhibition of PKC
[26] = Inhibition of TK assessed as residual activity at 200 ug/ml
In short: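 The enzyme was tyrosine kinase p56lck, with test compounds at 200 μg/mL. The read-out is the remaining enzyme activity.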

[27] = tested on: Escherichia coli; test: Antimicrobial activity against Escherichia coli at 5 ug; type: functional, organism-based; in short: as §1
[28] = tested on: LNCaP; test: Cytotoxicity against human LNCAP cells; type: functional; conditions: read-out: ED50 (the source's name)
[29] = tested on: ZR-75-1; test: Cytotoxicity against human ZR-75-1 cells; type: functional; conditions: read-out: ED50 (the source's name)
[30] = tested on: Penicillium oxalicum; test: Antimicrobial activity against Penicillium oxalicum at 1 ug; type: functional; conditions: for zone of inhibition at 1 µg/disc: read-out: IZ; in short: as §1
[31] = tested on: Escherichia coli; test: Antimicrobial activity against Escherichia coli at 0.1 ug; type: functional, organism-based; in short: as §1
[32] = tested on: Penicillium oxalicum; test: Antimicrobial activity against Penicillium oxalicum at 1.6 ug; type: functional; conditions: read-out: IZ; in short: as §1
[33] = tested on: Penicillium oxalicum; test: Antimicrobial activity against Penicillium oxalicum at 0.8 ug; type: functional; conditions: read-out: IZ; in short: as §1
[34] = Cytotoxicity against human U373 cells; type: functional, U-373MG ATCC; conditions: U373 MG, read-out: ED50 (the source's name)
[35] = Cytotoxicity against human BCA1 cells; type: functional; conditions: read-out: ED50 (the source's name)
[36] = tested on: A-431; test: Cytotoxicity against human A431 cells; type: functional; conditions: read-out: ED50 (the source's name)
[37] = tested on: HT-1080; test: Cytotoxicity against human HT1080 cells; type: functional; conditions: read-out: ED50 (the source's name)
[38] = Cytotoxicity against human Col1 cells; type: functional; conditions: read-out: ED50 (the source's name)
[39] = tested on: P388; test: Cytotoxicity against mouse P388 cells; type: functional; conditions: read-out: ED50 (the source's name)
[40] = Cytotoxicity against human MEL-2 cells; type: functional; conditions: MEL2, read-out: ED50 (the source's name)
[41] = tested on: Plasmodium falciparum; test: Antimalarial activity against chloroquine-resistant Plasmodium falciparum W2; type: functional, organism-based
In short: (§2)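 In vitro growth inhibition of Plasmodium falciparum clones D6 (chloroquine-sensitive) and W2 (chloroquine-resistant); IC50 reported in μg/mL.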

[42] = Selectivity index, ratio of IC50 for human KB cells to IC50 for Plasmodium falciparum D6; type: toxicity, cell-based; conditions: KB cells versus Plasmodium falciparum D6, read-out: Ratio IC50
In short: (§3)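 Plasmodium falciparum clones were assayed in vitro: D6 (chloroquine-sensitive) and W2 (chloroquine-resistant). IC50 is in μg/mL. The selectivity index is the ratio of the antimalarial to the cytotoxic activity.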

[43] = tested on: Plasmodium falciparum; test: Antimalarial activity against chloroquine-sensitive Plasmodium falciparum D6; type: functional, organism-based; in short: as §2
[44] = Selectivity index, ratio of IC50 for human KB cells to IC50 for Plasmodium falciparum W2; type: toxicity, cell-based; conditions: KB cells versus Plasmodium falciparum W2, read-out: Ratio IC50; in short: as §3

| Structure (SMILES) | IC50 [1] [nM] | Activity [2] | Activity [3] [%] | Activity [4] | Activity [5] | Activity [6] | Activity [7] | Activity [8] | Activity [9] | Activity [10] | EC50 [11] [µg/mL] | Activity [12] | EC50 [13] [µg/mL] | zone of inhibition at 10 µg/disc [14] [mm] | EC50 [15] [µg/mL] | zone of inhibition at 5 µg/disc [17] [mm] | Activity [20] | IC50 [22] [nM] | EC50 [24] [µg/mL] | Activity [27] | further results |
| --- | --- | --- | --- | --- | --- | --- | --- | --- | --- | --- | --- | --- | --- | --- | --- | --- | --- | --- | --- | --- | --- |
| CCC[C@@H](O)C1=C(Br)/C(=C/Br)OC1=O | 600 | Active | >50 | Active | inactive | Active | Active | Active | inactive | Active | 0.4 (≈ 1.23 µM) | Active | 3.4 (≈ 10.4 µM) | 27 | 0.3 (≈ 0.92 µM) | 26 | Active | 1500 | 0.1 (≈ 0.307 µM) | Active | Activity [16]: inactive; zone of inhibition at 0.1 µg/disc ([18]; read-out: IZ): 6 mm; Activity [19]: inactive; IC50 [21]: 350000 nM; Activity [23]: Active; IC50 [25]: 76000 nM; Activity [26]: 3.4%; EC50 [28]: 0.2 µg/mL (≈ 0.614 µM); EC50 [29]: < 0.1 µg/mL; zone of inhibition at 1 µg/disc [30]: 20 mm |
| CCC(CCC(=O)C(Br)=C(Br)Br)OC(C)=O (centres undefined) | 2000 | Active |  | Active | inactive | Active | inactive | inactive |  | inactive |  | inactive |  | 8 |  | 9 | inactive | 2000 |  | Active | Activity [31]: inactive; Activity [18]: inactive; IC50 [25]: ≥ 200000 nM; Activity [26]: 31.7%; zone of inhibition at 1 µg/disc [30]: 6 mm |
| Clc1ccc(COC(Cn2ccnc2)c2ccc(Cl)cc2Cl)c(Cl)c1 (centres undefined) [MICONAZOLE] |  |  |  |  |  |  |  |  |  |  |  |  |  |  |  |  |  |  |  |  | zone of inhibition at 1.6 µg/disc [32]: 5 mm; zone of inhibition at 0.8 µg/disc [33]: 3 mm |
| CCCCC1=C(Br)/C(=C/Br)OC1=O |  | Active | >50 | inactive |  | Active | Active | inactive | inactive | inactive | > 20 | Active | > 20 | 3 | > 20 | 3 | Active |  | > 20 | inactive | Activity [31]: inactive; EC50 [34]: 10 µg/mL (≈ 32.3 µM); EC50 [35]: 9.8 µg/mL (≈ 31.6 µM); EC50 [36]: > 20 µg/mL; EC50 [37]: 2.2 µg/mL (≈ 7.1 µM); EC50 [38]: > 20 µg/mL; EC50 [39]: > 5 µg/mL; EC50 [40]: 5.3 µg/mL (≈ 17.1 µM); EC50 [28]: 7.3 µg/mL (≈ 23.5 µM); EC50 [29]: 10.2 µg/mL (≈ 32.9 µM); Activity [30]: inactive |
| C[C@@H]1CC[C@H]2[C@@H](C)C(=O)O[C@@H]3O[C@@]4(C)CC[C@@H]1[C@]32OO4 [ARTEMISININ] |  |  |  |  |  |  |  |  |  |  | > 20 |  |  |  |  |  |  |  |  |  | IC50 [41]: 0.006 µg/mL (≈ 0.0213 µM); selectivity ratio [42]: > 18200; IC50 [43]: 0.001 µg/mL (≈ 0.00354 µM); selectivity ratio [44]: > 3280 |
